# Starred links: 1 amine or outer side, 2 acyl side, 3 side chain; linkers in the order of their positions; H or OH if unused. Positions of bridges follow the written chain, without caps; N, C: chain ends. Non-standard residues stand in square brackets, D forms with d. Residues, ends and D or L forms follow the SMILES beside them. *: point of attachment. X2 = O=C(CN([C@@H](CS[*:3])C(=O)[*:2])[*:1])c1ccccc1; X4 = O=C([C@@H](N[*:1])[C@@H](S[*:3])c1ccccc1)[*:2]; X1 = O=C([C@@H](N[*:1])[C@H](S[*:3])c1ccccc1)[*:2]; NMeR = CN[C@@H](CCCNC(=N)N)C(=O)O; Pen = CC(C)(S)[C@H](N)C(=O)O; Pentanoyl = CCCCC(=O)*; Bz = O=C(c1ccccc1)*; X3 = CC(S)C(=O)*
# Experiments:
# [1] = target: Integrin alpha-IIb/beta-3 (Homo sapiens, UniProt P05106+P08514); assay: Tested for inhibition of fibrinogen binding to purified GPIIb/IIIa isolated from human platelets and reconstituted in liposomes
# Outline: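 Displacement of [¹²⁵I]fibrinogen from purified human platelet GPIIb/IIIa incorporated into phospholipid vesicles. Values without statistical limits come from a single determination.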
# Canis familiaris = organism: Canis familiaris; assay: Inhibition of platelet aggregation in canine platelet rich plasma induced by ADP; assay type: functional, Canis lupus familiaris
# Outline: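 Citrated canine PRP aggregation read optically by light transmittance. Peptide stock was 12 mM in 0.2 M acetic acid. Final 200 µM peptide and 10 µM ADP, pH 7.7, after 5-min preincubation with peptide.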
# Sequence of Integrin alpha-IIb/beta-3 (P05106 27-788 limits assumed): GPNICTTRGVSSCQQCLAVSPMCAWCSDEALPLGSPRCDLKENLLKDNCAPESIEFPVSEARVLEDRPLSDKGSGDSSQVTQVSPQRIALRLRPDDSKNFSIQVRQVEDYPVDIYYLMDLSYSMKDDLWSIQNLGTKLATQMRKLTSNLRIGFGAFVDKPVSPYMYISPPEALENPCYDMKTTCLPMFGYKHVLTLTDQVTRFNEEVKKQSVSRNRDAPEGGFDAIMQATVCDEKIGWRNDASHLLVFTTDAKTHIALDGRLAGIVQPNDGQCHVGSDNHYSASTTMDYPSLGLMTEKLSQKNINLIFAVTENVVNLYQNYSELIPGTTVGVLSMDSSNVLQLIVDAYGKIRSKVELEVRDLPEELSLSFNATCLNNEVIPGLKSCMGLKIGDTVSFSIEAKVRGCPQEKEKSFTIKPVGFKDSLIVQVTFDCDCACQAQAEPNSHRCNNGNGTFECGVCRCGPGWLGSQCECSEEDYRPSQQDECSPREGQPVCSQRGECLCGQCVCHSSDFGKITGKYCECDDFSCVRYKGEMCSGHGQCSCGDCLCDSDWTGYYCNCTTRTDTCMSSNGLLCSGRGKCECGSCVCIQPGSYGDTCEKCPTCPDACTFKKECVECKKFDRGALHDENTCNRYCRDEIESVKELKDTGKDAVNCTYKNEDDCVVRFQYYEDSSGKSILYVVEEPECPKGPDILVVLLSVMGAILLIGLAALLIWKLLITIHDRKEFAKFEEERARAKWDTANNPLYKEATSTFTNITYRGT
# Sequence of Integrin alpha-IIb/beta-3 (P08514 32-887 limits assumed): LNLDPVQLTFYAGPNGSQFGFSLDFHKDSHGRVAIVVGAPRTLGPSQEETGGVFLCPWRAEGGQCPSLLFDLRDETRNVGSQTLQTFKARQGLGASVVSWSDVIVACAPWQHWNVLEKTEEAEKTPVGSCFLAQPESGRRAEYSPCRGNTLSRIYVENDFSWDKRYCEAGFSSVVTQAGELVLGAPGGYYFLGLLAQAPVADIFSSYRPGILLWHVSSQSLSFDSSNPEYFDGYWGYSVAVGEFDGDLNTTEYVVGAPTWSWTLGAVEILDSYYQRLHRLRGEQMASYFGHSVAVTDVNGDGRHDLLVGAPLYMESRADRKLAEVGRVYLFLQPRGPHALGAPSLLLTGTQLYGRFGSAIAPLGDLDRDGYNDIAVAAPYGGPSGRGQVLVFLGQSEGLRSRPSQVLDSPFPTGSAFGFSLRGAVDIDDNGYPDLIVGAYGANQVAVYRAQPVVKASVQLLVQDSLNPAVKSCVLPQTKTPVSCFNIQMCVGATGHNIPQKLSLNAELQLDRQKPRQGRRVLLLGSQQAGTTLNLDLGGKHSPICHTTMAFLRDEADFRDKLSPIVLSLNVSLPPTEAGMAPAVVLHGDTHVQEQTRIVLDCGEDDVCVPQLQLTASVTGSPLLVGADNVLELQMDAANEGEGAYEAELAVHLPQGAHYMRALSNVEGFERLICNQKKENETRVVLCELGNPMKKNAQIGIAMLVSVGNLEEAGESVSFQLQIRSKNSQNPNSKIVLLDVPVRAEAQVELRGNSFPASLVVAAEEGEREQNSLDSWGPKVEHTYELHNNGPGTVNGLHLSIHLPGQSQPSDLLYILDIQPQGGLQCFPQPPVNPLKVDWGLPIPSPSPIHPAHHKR
# Sequence of Integrin alpha-IIb/beta-3 (P08514 891-1039 limits assumed): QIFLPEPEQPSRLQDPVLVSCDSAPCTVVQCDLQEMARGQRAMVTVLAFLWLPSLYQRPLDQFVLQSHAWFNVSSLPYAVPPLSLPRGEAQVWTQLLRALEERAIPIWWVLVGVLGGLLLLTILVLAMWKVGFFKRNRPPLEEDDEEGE
Ki [1],"IC50 (Canis familiaris; Canis lupus familiaris, Plasma)",IC50 (Canis familiaris),SMILES
0.125 µM,0.098 µM,–,CC(=O)N[C@H]1CSS[C@H](c2ccccc2)[C@@H](C(N)=O)NC(=O)[C@H](CC(=O)O)NC(=O)CNC(=O)[C@H](CCCN=C(N)N)N(C)C1=O (Ac-C[NMeR]GD[X1]-NH2; disulfide 1-5)
> 1000 µM,> 200 µM,–,CC(=O)N[C@@H]1CSSC(C)(C)[C@H](C(N)=O)NC(=O)[C@H](CC(=O)O)NC(=O)CNC(=O)[C@@H](CCCNC(=N)N)NC1=O
15.1 µM,39.5 µM,–,"CC(=O)N[C@H]1CSSC(C)(C)[C@@H](C(N)=O)NC(=O)[C@H](CC(=O)O)NC(=O)CN(C)C(=O)[C@H](CCCN=C(N)N)N(C)C1=O (single isomer, unassigned)"
0.135 µM,0.36 µM,–,"CC(=O)N[C@H]1CSSC(C)(C)[C@@H](C(N)=O)NC(=O)[C@H](CC(=O)O)NC(=O)CNC(=O)[C@H](CCCN=C(N)N)N(C)C(=O)CNC1=O (single isomer, unassigned)"
0.0243 µM,0.34 µM,–,CC(S)C(=O)N[C@H]1CSSC(C)(C)[C@@H](C(N)=O)NC(=O)[C@H](CC(=O)O)NC(=O)CNC(=O)[C@H](CCCN=C(N)N)N(C)C1=O (some centres not stated) (X3-C[NMeR]GD[Pen]-NH2; disulfide 1-5)
0.0093 µM,0.2 µM,–,CN1C(=O)[C@@H](N)CSSC(C)(C)[C@@H](C(N)=O)NC(=O)[C@H](CC(=O)O)NC(=O)CNC(=O)[C@@H]1CCCN=C(N)N (H-C[NMeR]GD[Pen]-NH2; disulfide 1-5)
1.25 µM,73.4 µM,–,"CC(=O)N[C@H]1CSSC(C)(C)[C@@H](C(N)=O)NC(=O)[C@H](CC(=O)O)NC(=O)CN(C)C(=O)[C@H](CCCN=C(N)N)NC1=O (single isomer, unassigned)"
0.43 µM,0.29 µM,–,"CC(=O)N[C@H]1CSSC(C)(C)[C@@H](C(N)=O)NC(=O)[C@H](CC(=O)O)NC(=O)CNC(=O)[C@H](CCCN=C(N)N)N(C)C(=O)CN(Cc2ccccc2)C1=O (single isomer, unassigned)"
0.035 µM,0.28 µM,–,CN1C(=O)[C@@H](NCC(=O)c2ccccc2)CSSC(C)(C)[C@@H](C(N)=O)NC(=O)[C@H](CC(=O)O)NC(=O)CNC(=O)[C@@H]1CCCN=C(N)N (H-[X2][NMeR]GD[Pen]-NH2; disulfide 1-5)
25.3 µM,–,–,"CC(=O)N[C@H]1CSSC(C)(C)[C@@H](C(N)=O)NC(=O)[C@H](CC(=O)O)N(C)C(=O)CNC(=O)[C@H](CCCNC(=N)N)NC1=O (single isomer, unassigned)"
0.143 µM,3.46 µM,–,CN1CC(=O)N[C@@H](CCCNC(=N)N)C(=O)NCC(=O)N[C@@H](CC(=O)O)C(=O)Nc2ccccc2SSc2ccccc2C1=O
–,–,4.12 µM,"CC(=O)N[C@@H]1CSSC(C)(C)[C@H](C(N)=O)NC(=O)C(CC(=O)O)NC(=O)CNC(=O)C(CCCN=C(N)N)NC1=O (single isomer, unassigned; 12)"
> 100 µM,7.74 µM,–,CC(=O)N[C@@H]1CSSC(C)(C)[C@H](C(N)=O)NC(=O)[C@@H](CC(=O)O)NC(=O)CNC(=O)[C@@H](CCCN=C(N)N)N(Cc2ccccc2)C1=O
0.026 µM,0.25 µM,–,CCCCC(=O)N[C@H]1CSSC(C)(C)[C@@H](C(N)=O)NC(=O)[C@H](CC(=O)O)NC(=O)CNC(=O)[C@H](CCCN=C(N)N)N(C)C1=O (Pentanoyl-C[NMeR]GD[Pen]-NH2; disulfide 1-5)
–,23.4 µM,–,"CC(=O)N[C@H]1CSSC(C)(C)[C@@H](C(N)=O)NC(=O)[C@H](CC(=O)O)N(C)C(=O)CNC(=O)[C@H](CCCN=C(N)N)N(C)C1=O (single isomer, unassigned)"
–,1.2 µM,–,"CC(=O)N[C@H]1CSSC(C)(C)[C@@H](C(N)=O)NC(=O)[C@H](CC(=O)O)NC(=O)CNC(=O)[C@H](CCCN=C(N)N)NC(=O)CN(C)C1=O (single isomer, unassigned)"
0.082 µM,1.79 µM,–,CC(=O)N[C@@H]1CSSC(C)(C)[C@H](C(N)=O)NC(=O)[C@@H](CC(=O)O)NC(=O)CNC(=O)[C@H](CCCN=C(N)N)N(C)C1=O
0.0021 µM,–,–,CC(=O)N[C@H]1CSS[C@H](c2ccccc2)[C@@H](C(=O)O)NC(=O)[C@H](CC(=O)O)NC(=O)CNC(=O)[C@H](CCCNC(=N)N)N(C)C1=O (Ac-C[NMeR]GD[X1]-OH; disulfide 1-5)
0.026 µM,–,–,"CC(=O)N[C@H]1CSSc2ccccc2NC(=O)[C@H](CC(=O)O)NC(=O)CNC(=O)[C@H](CCCNC(=N)N)N(C)C1=O (single isomer, unassigned)"
–,8.08 µM,–,"N=C(N)NCCC[C@@H]1NC(=O)c2ccccc2SSC[C@@H](C(N)=O)NC(=O)[C@H](CC(=O)O)NC(=O)CNC1=O (single isomer, unassigned)"
0.188 µM,7.97 µM,–,"CC(=O)N[C@@H]1C(=O)N[C@@H](CCCN=C(N)N)C(=O)NCC(=O)N[C@@H](CC(=O)O)C(=O)N[C@H](C(N)=O)CSSC1(C)C (single isomer, unassigned)"
2.65 µM,98.7 µM,–,CC(=O)N[C@H]1CSSC(C)(C)[C@H](C(N)=O)NC(=O)[C@@H](CC(=O)O)NC(=O)CNC(=O)[C@@H](CCCNC(=N)N)NC1=O
0.28 µM,–,–,"CC(=O)N[C@H]1CSSc2ccccc2NC(=O)[C@H](CC(=O)O)NC(=O)CNC(=O)[C@H](CCCNC(=N)N)NC1=O (single isomer, unassigned)"
–,0.05 µM,–,CC(=O)N[C@H]1CSS[C@@H](c2ccccc2)[C@@H](C(N)=O)NC(=O)[C@H](CC(=O)O)NC(=O)CNC(=O)[C@H](CCCN=C(N)N)N(C)C1=O (Ac-C[NMeR]GD[X4]-NH2; disulfide 1-5)

Ki [1],"IC50 (Canis familiaris; Canis lupus familiaris, Plasma)",IC50 (Canis familiaris),SMILES
0.0085 µM,0.08 µM,–,CC(=O)N[C@H]1CSSC(C)(C)[C@@H](C(=O)O)NC(=O)[C@H](CC(=O)O)NC(=O)CNC(=O)[C@H](CCCN=C(N)N)N(C)C1=O (Ac-C[NMeR]GD[Pen]-OH; disulfide 1-5)
0.0245 µM,0.102 µM,–,CN1CC(=O)N(C)[C@@H](CCCN=C(N)N)C(=O)NCC(=O)N[C@@H](CC(=O)O)C(=O)Nc2ccccc2SSc2ccccc2C1=O
0.72 µM,4.12 µM,–,CC(=O)N[C@@H]1CSSC(C)(C)[C@H](C(N)=O)NC(=O)[C@@H](CC(=O)O)NC(=O)CNC(=O)[C@H](CCCNC(=N)N)NC1=O
0.0095 µM,0.236 µM,–,CN1C(=O)c2ccccc2SSCCNC(=O)[C@@H](CC(=O)O)NC(=O)CNC(=O)[C@H]1CCCNC(=N)N
–,24.4 µM,–,CC(=O)N[C@@H]1CSSC(C)(C)[C@H](C(N)=O)NC(=O)[C@@H](CC(=O)O)NC(=O)CNC(=O)[C@@H](CCCN=C(N)N)N(C)C(=O)[C@@H]2CCCN2C1=O
0.0137 µM,0.2 µM,–,CN1C(=O)[C@@H](NC(=O)c2ccccc2)CSSC(C)(C)[C@@H](C(N)=O)NC(=O)[C@H](CC(=O)O)NC(=O)CNC(=O)[C@@H]1CCCN=C(N)N (Bz-C[NMeR]GD[Pen]-NH2; disulfide 1-5)
0.045 µM,–,–,CC(=O)N[C@H]1CSS[C@@H](c2ccccc2)[C@@H](C(N)=O)NC(=O)[C@H](CC(=O)O)NC(=O)CNC(=O)[C@H](CCCNC(=N)N)N(C)C1=O (Ac-C[NMeR]GD[X4]-NH2; disulfide 1-5)
–,0.04 µM,–,CC(=O)N[C@H]1CSS[C@H](c2ccccc2)[C@@H](C(=O)O)NC(=O)[C@H](CC(=O)O)NC(=O)CNC(=O)[C@H](CCCN=C(N)N)N(C)C1=O (Ac-C[NMeR]GD[X1]-OH; disulfide 1-5)
–,0.09 µM,–,"CN1C(=O)c2ccccc2SSc2ccccc2NC(=O)[C@H](CC(=O)O)NC(=O)CNC(=O)[C@@H]1CCCN=C(N)N (single isomer, unassigned)"
4.2 µM,–,–,CC(=O)N[C@@H](CCCN=C(N)N)C(=O)NCC(=O)N[C@@H](CC(=O)O)C(N)=O
–,137 µM,–,"CC(=O)N[C@H]1CSSC(C)(C)[C@@H](C(N)=O)NC(=O)[C@H](CC(=O)O)N(C)C(=O)CNC(=O)[C@H](CCCN=C(N)N)NC1=O (single isomer, unassigned)"
0.61 µM,–,–,"CC(=O)N[C@H]1CSSC(C)(C)[C@@H](C(N)=O)NC(=O)[C@H](CC(=O)O)NC(=O)CNC(=O)[C@H](CCCN=C(N)N)NC(=O)CNC1=O (single isomer, unassigned) [listing 1 of 2 here]"
–,26 µM,–,CN1C(=O)c2ccccc2SSc2ccccc2NC(=O)[C@H](CC(=O)O)NC(=O)CNC(=O)[C@H]1CCCN=C(N)N
> 10 µM,–,–,CC(=O)N[C@H]1CSSC(C)(C)[C@@H](C(N)=O)NC(=O)[C@H](CC(=O)O)NC(=O)CNC(=O)[C@H](CCCNC(=N)N)N(C)C(=O)[C@@H]2CCCN2C1=O
0.077 µM,–,–,"CC(=O)N[C@H]1CSSC(C)(C)[C@@H](C(N)=O)NC(=O)[C@H](CC(=O)O)NC(=O)CNC(=O)[C@H](CCCNC(=N)N)NC(=O)CN(C)C1=O (single isomer, unassigned)"
–,9.71 µM,–,"CC(=O)N[C@H]1CSSc2ccccc2NC(=O)[C@H](CC(=O)O)NC(=O)CNC(=O)[C@H](CCCN=C(N)N)NC1=O (single isomer, unassigned)"
7.04 µM,–,–,"CC(=O)N[C@H]1CSSC(C)(C)[C@@H](C(N)=O)NC(=O)[C@H](CC(=O)O)N(C)C(=O)CNC(=O)[C@H](CCCNC(=N)N)N(C)C1=O (single isomer, unassigned)"
0.065 µM,–,–,"CCN1C(=O)[C@H](NC(C)=O)CSSC(C)(C)[C@H](C(N)=O)NC(=O)[C@@H](CC(=O)O)NC(=O)CNC(=O)[C@H]1CCCNC(=N)N (single isomer, unassigned)"
–,0.9 µM,–,"CCN1C(=O)[C@@H](NC(C)=O)CSSC(C)(C)[C@@H](C(N)=O)NC(=O)[C@H](CC(=O)O)NC(=O)CNC(=O)[C@@H]1CCCN=C(N)N (single isomer, unassigned)"
–,11.4 µM,–,"CC(=O)N[C@H]1CSSC(C)(C)[C@@H](C(N)=O)NC(=O)[C@H](CC(=O)O)NC(=O)CNC(=O)[C@H](CCCN=C(N)N)NC(=O)CNC1=O (single isomer, unassigned) [listing 2 of 2 here]"
–,16.2 µM,–,"CC(=O)N[C@H]1CSSC[C@@H](C(N)=O)NC(=O)[C@H](CC(=O)O)NC(=O)CNC(=O)[C@H](CCCN=C(N)N)NC1=O (single isomer, unassigned)"
–,0.6 µM,–,CN1C(=O)c2ccccc2SSc2ccccc2NC(=O)[C@@H](CC(=O)O)NC(=O)CNC(=O)[C@@H]1CCCN=C(N)N
–,0.17 µM,–,"CC(=O)N[C@H]1CSSc2ccccc2NC(=O)[C@H](CC(=O)O)NC(=O)CNC(=O)[C@H](CCCN=C(N)N)N(C)C1=O (single isomer, unassigned)"
